Results published in ChEMBL document CHEMBL3297671, “Identification and bioactivity of 3-epi-xestoaminol C isolated from the New Zealand brown alga Xiphophora chondrophylla” (J Nat Prod, 2014).
Values after ≈ are worked out from the molar mass of the structure shown. Active and inactive are the calls of the source. The calls are words filed in the database; no cut-off is given here.

Legend:
Saccharomyces cerevisiae [1] = experiment: Antimicrobial activity against Saccharomyces cerevisiae assessed as compound level causing less than 2% growth after 16 hrs by serial dilution method; format: functional
Procedure, shortened: (§1)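 Values are read from dose-response curves. No IC50 is calculated where the curve is too steep.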

Saccharomyces cerevisiae [2] = experiment: Antimicrobial activity against Saccharomyces cerevisiae after 16 hrs by serial dilution method; format: functional, organism-based; procedure, shortened: as §1
Pseudomonas aeruginosa [3] = experiment: Antimicrobial activity against Pseudomonas aeruginosa PAO1 assessed as compound level causing less than 2% growth after 16 hrs by serial dilution method; format: functional
HL-60 [4] = experiment: Cytotoxicity against human HL60 cells assessed as compound level causing less than 2% growth after 48 hrs by MTT assay; format: functional
Pseudomonas aeruginosa [5] = experiment: Antimicrobial activity against Pseudomonas aeruginosa PAO1 after 16 hrs by serial dilution method; format: functional, organism-based
Staphylococcus aureus [6] = experiment: Antimicrobial activity against Staphylococcus aureus ATCC 25923 assessed as compound level causing less than 2% growth after 16 hrs by serial dilution method; format: functional; settings: ATCC 25923, 16 h; procedure, shortened: as §1
Escherichia coli [7] = experiment: Antimicrobial activity against Escherichia coli ATCC 25922 assessed as compound level causing less than 2% growth after 16 hrs by serial dilution method; format: functional; settings: ATCC 25922, 16 h
HL-60 [8] = experiment: Cytotoxicity against human HL60 cells after 48 hrs by MTT assay; format: functional, cell-based; settings: HL-60, 48 h
Staphylococcus aureus [9] = experiment: Antimicrobial activity against Staphylococcus aureus ATCC 25923 after 16 hrs by serial dilution method; format: functional, organism-based; settings: ATCC 25923, 16 h
[10] = Cytotoxicity against human HEK cells assessed as compound level causing less than 2% growth after 48 hrs by MTT assay; format: functional, HEK293
[11] = Cytotoxicity against human HEK cells after 48 hrs by MTT assay; format: functional, cell-based; settings: HEK293, 48 h
Escherichia coli [12] = experiment: Antimicrobial activity against Escherichia coli ATCC 25922 after 16 hrs by serial dilution method; format: functional, organism-based; settings: ATCC 25922, 16 h

Q: For `C[C@@H]1C[C@@H]([C@H](O)CC2CC(=O)NC(=O)C2)C(=O)[C@@H](C)C1` [CYCLOHEXIMIDE], which MIC (Saccharomyces cerevisiae [1]) is on record?
A: 1 µM (≈ 0.281 µg/mL)

Q: And the IC50 (Saccharomyces cerevisiae [2])?
A: 0.04 µM

Q: What does the source list for `CCCCCCCCCCC[C@H](O)[C@H](C)N`?
A: MIC (Pseudomonas aeruginosa [3]): inactive; MIC (HL-60 [4]): 32.7 µM (≈ 7.5 µg/mL); MIC (Saccharomyces cerevisiae [1]): inactive; IC50 (Saccharomyces cerevisiae [2]): 17.1 µM; IC50 (Pseudomonas aeruginosa [5]): Not Active; MIC (Staphylococcus aureus [6]): 65.1 µM (≈ 14.9 µg/mL); MIC (Escherichia coli [7]): 32.6 µM (≈ 7.48 µg/mL); IC50 (HL-60 [8]): 8.8 µM; IC50 (Staphylococcus aureus [9]): 17 µM; MIC [10]: 32.7 µM (≈ 7.5 µg/mL); IC50 [11]: 18 µM

Q: With `CN(C)[C@@H]1C(O)=C(C(N)=O)C(=O)[C@@]2(O)C(O)=C3C(=O)c4c(O)cccc4[C@@](C)(O)[C@H]3C[C@@H]12` [TETRACYCLINE] as the molecule, how does the MIC (Pseudomonas aeruginosa [3]; PAO1, 16 h) read?
A: > 500 µM

Q: What about the IC50 (Escherichia coli [12]) of the same molecule?
A: 26.4 µM

Q: And the IC50 (Pseudomonas aeruginosa [5]; Pseudomonas aeruginosa, PAO1, 16 h, read-out: IC50)?
A: 143 µM

Q: And the MIC (Staphylococcus aureus [6])?
A: 62.5 µM (≈ 27.8 µg/mL)

Q: And the MIC (Escherichia coli [7])?
A: ≥ 500 µM

Q: What about the IC50 (Staphylococcus aureus [9]) of the same molecule?
A: 5.7 µM
